{"source": "ChEMBL document CHEMBL1131239", "about": "“Orally active benzamide antipsychotic agents with affinity for dopamine D2, serotonin 5-HT1A, and adrenergic alpha1 receptors” (J Med Chem, 1998)", "key": {"[1]": {"target": "T1, 5-hydroxytryptamine receptor 1A (Rattus norvegicus, UniProt P19327)", "T1 sequence (P19327 whole entry)": "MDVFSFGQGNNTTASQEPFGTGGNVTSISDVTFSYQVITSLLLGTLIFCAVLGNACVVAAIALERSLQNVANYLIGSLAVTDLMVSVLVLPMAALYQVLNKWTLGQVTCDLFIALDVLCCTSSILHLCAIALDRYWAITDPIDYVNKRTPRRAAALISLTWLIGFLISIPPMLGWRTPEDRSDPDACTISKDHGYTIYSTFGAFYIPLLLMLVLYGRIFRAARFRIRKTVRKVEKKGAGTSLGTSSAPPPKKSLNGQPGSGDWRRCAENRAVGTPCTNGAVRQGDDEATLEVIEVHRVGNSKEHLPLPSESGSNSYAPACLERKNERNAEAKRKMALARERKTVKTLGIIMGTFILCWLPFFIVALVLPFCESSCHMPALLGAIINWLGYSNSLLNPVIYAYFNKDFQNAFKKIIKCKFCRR", "test": "Compound was evaluated for its binding affinity against 5-hydroxytryptamine 1A receptor from rat cerebral cortex", "format": "tissue-based"}, "[2]": {"target": "T2, Adrenergic receptor alpha-1 (Rattus norvegicus, UniProt P15823+P23944+P43140)", "T2 sequence (P15823 whole entry)": "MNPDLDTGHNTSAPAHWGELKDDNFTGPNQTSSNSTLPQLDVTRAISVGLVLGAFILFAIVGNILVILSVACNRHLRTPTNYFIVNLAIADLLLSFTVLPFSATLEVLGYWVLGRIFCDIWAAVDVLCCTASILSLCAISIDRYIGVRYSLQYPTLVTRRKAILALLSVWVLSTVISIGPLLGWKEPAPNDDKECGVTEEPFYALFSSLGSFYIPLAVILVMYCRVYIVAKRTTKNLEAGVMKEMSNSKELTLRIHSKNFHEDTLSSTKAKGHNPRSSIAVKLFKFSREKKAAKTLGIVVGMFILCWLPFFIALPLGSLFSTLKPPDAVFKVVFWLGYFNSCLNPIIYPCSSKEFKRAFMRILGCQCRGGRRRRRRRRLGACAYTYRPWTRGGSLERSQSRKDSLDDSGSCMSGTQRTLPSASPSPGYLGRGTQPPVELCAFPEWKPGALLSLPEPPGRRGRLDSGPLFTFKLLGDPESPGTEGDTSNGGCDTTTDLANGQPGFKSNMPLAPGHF", "T2 sequence (P23944 whole entry)": "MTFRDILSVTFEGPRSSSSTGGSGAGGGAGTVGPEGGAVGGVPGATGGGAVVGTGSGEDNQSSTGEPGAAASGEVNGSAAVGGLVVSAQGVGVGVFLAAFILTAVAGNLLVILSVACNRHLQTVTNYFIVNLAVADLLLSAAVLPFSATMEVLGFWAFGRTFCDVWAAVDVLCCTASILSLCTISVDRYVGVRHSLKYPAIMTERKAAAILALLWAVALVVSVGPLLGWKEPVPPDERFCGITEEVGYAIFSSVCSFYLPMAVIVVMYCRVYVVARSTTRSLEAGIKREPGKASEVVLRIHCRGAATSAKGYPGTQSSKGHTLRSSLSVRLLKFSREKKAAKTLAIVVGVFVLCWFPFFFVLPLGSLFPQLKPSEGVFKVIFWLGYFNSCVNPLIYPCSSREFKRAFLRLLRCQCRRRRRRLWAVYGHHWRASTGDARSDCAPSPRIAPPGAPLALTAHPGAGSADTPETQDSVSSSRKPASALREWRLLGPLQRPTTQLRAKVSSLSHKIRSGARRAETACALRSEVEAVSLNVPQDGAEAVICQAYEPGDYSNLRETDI", "T2 sequence (P43140 whole entry)": "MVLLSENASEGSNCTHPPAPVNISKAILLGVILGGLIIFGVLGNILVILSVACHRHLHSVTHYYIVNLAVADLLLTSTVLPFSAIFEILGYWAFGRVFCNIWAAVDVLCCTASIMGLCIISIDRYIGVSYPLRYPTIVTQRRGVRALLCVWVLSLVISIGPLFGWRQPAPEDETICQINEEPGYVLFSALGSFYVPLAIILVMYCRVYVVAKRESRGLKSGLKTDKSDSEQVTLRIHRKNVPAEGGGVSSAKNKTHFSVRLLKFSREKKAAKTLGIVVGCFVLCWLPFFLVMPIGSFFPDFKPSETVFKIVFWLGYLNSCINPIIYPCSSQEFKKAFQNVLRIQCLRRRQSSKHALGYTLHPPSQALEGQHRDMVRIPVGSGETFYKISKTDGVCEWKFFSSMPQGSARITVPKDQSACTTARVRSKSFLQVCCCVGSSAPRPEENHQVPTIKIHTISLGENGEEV", "test": "Binding affinity against Alpha-1 adrenergic receptor from rat cerebral cortex", "format": "tissue-based"}, "[3]": {"system": "Rattus norvegicus", "test": "compound was tested for antipsychotic activity by conditioned avoidance response(CAR) assay in rats with a pretreatment period of 30 min upon intra peritoneal administration at a concentration of 1 mg/kg.", "format": "functional", "how_it_was_run": "(§1)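 Trained rats (N = 4) were run in 1-h sessions on two consecutive days, with the experimenter blind to drug and dose. Fed rats had food and water until placed in the test chambers. Fasted rats had no food overnight before the experiment.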"}, "[4]": {"system": "Rattus norvegicus", "test": "compound was tested for antipsychotic activity by conditioned avoidance response(CAR) assay in rats with a pretreatment period of 30 min upon intra peritoneal administration at a concentration of 5 mg/kg.", "format": "functional", "how_it_was_run": "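Rat conditioned avoidance test modified from Martin et al. Trained rats (N = 4) were run in 1-h sessions on two consecutive days. Fed animals had food and water until placed in the test chambers. Dosing was ip with 30 min pretreatment, and activity was expressed as percent inhibition at the stated dose.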"}, "[5]": {"system": "Rattus norvegicus", "test": "compound was tested for antipsychotic activity by conditioned avoidance response(CAR) assay in rats with a pretreatment period of 30 min upon peroral administration at a concentration of 20 mg/kg.", "format": "functional", "details": "route oral", "how_it_was_run": "as §1"}, "[6]": {"system": "Rattus norvegicus", "test": "Percent catalepsy in male Spargue-Dawley rat at pretreatment time 60 mins and when administered ip at dose 50 mg/kg", "format": "functional", "details": "route intraperitoneal", "how_it_was_run": "(§2)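 Catalepsy in rats, groups of five per drug treatment, scored blind to drug and dose. Each session included a saline or vehicle negative control and a haloperidol 2 mg/kg positive control. Deaths during the experiment were recorded in the catalepsy column as number dead out of five.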"}, "[7]": {"system": "Rattus norvegicus", "test": "compound was tested for antipsychotic activity by conditioned avoidance response(CAR) assay in rats with a pretreatment period of 30 min upon intra peritoneal administration at a concentration of 5 mg/kg", "format": "functional", "how_it_was_run": "as §1"}, "[8]": {"system": "Rattus norvegicus", "test": "compound was tested for antipsychotic activity by conditioned avoidance response(CAR) assay in rats with a pretreatment period of 30 min upon intra peritoneal administration at a concentration of 13.4 mg/kg.", "format": "functional", "how_it_was_run": "as §1"}, "[9]": {"system": "Rattus norvegicus", "test": "compound was tested for antipsychotic activity by conditioned avoidance response(CAR) assay in rats with a pretreatment period of 30 min upon intra peritoneal administration at a concentration of 7.5 mg/kg.", "format": "functional", "how_it_was_run": "as §1"}, "[10]": {"system": "Rattus norvegicus", "test": "Percent catalepsy in male Spargue-Dawley rat at pretreatment time 240 mins and when administered ip at dose 50 mg/kg (4/5L denotes that four rats out of five died during the course of experiment)", "format": "functional", "details": "route intraperitoneal", "how_it_was_run": "(§3)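 Catalepsy scored in groups of five rats per drug treatment, with the experimenter blind to drug and dose, in a quiet room. Each session included two control groups: saline (or vehicle) as negative control and haloperidol 2 mg/kg as positive control. Deaths during the experiment were recorded as lethality (e.g., 3/5L) in place of percent catalepsy.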"}, "[11]": {"system": "Rattus norvegicus", "test": "Percent catalepsy in male Spargue-Dawley rat at pretreatment time 60 mins and when administered ip at dose 50 mg/kg (3/5L denotes that three rats out of five died during the course of experiment)", "format": "functional", "details": "route intraperitoneal", "how_it_was_run": "as §3"}, "[12]": {"system": "Rattus norvegicus", "test": "compound was tested for antipsychotic activity by conditioned avoidance response(CAR) assay in rats with a pretreatment period of 30 min upon intra peritoneal administration.", "format": "functional", "how_it_was_run": "as §1"}, "[13]": {"system": "Rattus norvegicus", "test": "Percent catalepsy in male Spargue-Dawley rat at pretreatment time 60 mins and administered ip at dose 50 mg/kg", "format": "functional", "details": "route intraperitoneal", "how_it_was_run": "as §2"}, "[14]": {"target": "T1, 5-hydroxytryptamine receptor 1A", "test": "Compound was evaluated for its binding affinity with 5-hydroxytryptamine 1A receptor using membranes prepared from rat cerebral cortex", "format": "tissue-based", "how_it_was_run": "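Membranes from male Wistar rat cerebral cortex: homogenized in HEPES-buffered 0.3 M sucrose, P2 pellet incubated 30 min at 25 °C, resuspended in 3 mM phosphate buffer pH 7.5. Labeled with 3 nM [3H]-8-OH-DPAT for 20 min at 25 °C. Nonspecific binding defined with 1 μM serotonin.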"}, "[15]": {"target": "T2, Adrenergic receptor alpha-1", "test": "Compound was evaluated for its binding affinity with Alpha-1 adrenergic receptor using membranes prepared from rat cerebral cortex", "format": "tissue-based"}, "[16]": {"system": "Rattus norvegicus", "test": "compound was tested for antipsychotic activity by conditioned avoidance response(CAR) assay in rats with a pretreatment period of 30 min upon intra peritoneal administration at a concentration of 15 mg/kg", "format": "functional", "how_it_was_run": "as §1"}, "[17]": {"system": "Rattus norvegicus", "test": "compound was tested for antipsychotic activity by conditioned avoidance response(CAR) assay in rats with a pretreatment period of 30 min upon intra peritoneal administration at a concentration of 15 mg/kg.", "format": "functional"}, "[18]": {"system": "Rattus norvegicus", "test": "compound was tested for antipsychotic activity by conditioned avoidance response(CAR) assay in rats with a pretreatment period of 60 min upon peroral administration at a concentration of 10 mg/kg.", "format": "functional", "details": "route oral", "how_it_was_run": "as §1"}}, "data": [{"smiles": "O=C(c1cccc(CN2CCN(C3COc4ccccc4O3)CC2)c1)N1CCCCC1", "note": "(stereo not given)", "values": [{"measurement": "Ki", "setting": "[1]", "value": 0.34, "unit": "nM"}, {"measurement": "Ki", "setting": "[2]", "value": 21, "unit": "nM"}, {"measurement": "inhibition in vivo at 1 mg/kg", "setting": "[3]", "value": -2.6, "unit": "%"}, {"measurement": "inhibition in vivo at 5 mg/kg", "setting": "[4]", "value": -93.8, "unit": "%"}, {"measurement": "inhibition in vivo at 20 mg/kg", "setting": "[5]", "value": -68.2, "unit": "%"}, {"measurement": "Catalepsy", "setting": "[6]", "value": 29, "unit": "%"}]}, {"smiles": "CC(C)Oc1ccccc1N1CCN(Cc2cccc(S(=O)(=O)N3CCCCC3)c2)CC1", "values": [{"measurement": "Ki", "setting": "[2]", "value": 6.7, "unit": "nM"}, {"measurement": "inhibition in vivo at 5 mg/kg", "setting": "[7]", "value": -6.7, "unit": "%"}]}, {"smiles": "CC(C)Oc1ccccc1N1CCN(Cc2cccc(C(=O)N3CCCC3)c2)CC1", "values": [{"measurement": "Ki", "setting": "[1]", "value": 3.6, "unit": "nM"}, {"measurement": "Ki", "setting": "[2]", "value": 1.9, "unit": "nM"}, {"measurement": "inhibition in vivo at 1 mg/kg", "setting": "[3]", "value": -44.8, "unit": "%"}, {"measurement": "inhibition in vivo at 13.4 mg/kg", "setting": "[8]", "value": -79.4, "unit": "%"}, {"measurement": "inhibition in vivo at 7.5 mg/kg", "setting": "[9]", "value": -98.3, "unit": "%"}, {"measurement": "Catalepsy", "setting": "[10]", "value": 0, "unit": "%"}, {"measurement": "Catalepsy", "setting": "[11]", "value": 0, "unit": "%"}]}, {"smiles": "CCOc1ccccc1N1CCN(Cc2cccc(C(=O)N3CCCCCC3)c2)CC1", "values": [{"measurement": "Ki", "setting": "[1]", "value": 0.71, "unit": "nM"}, {"measurement": "Ki", "setting": "[2]", "value": 8.2, "unit": "nM"}, {"measurement": "ED50", "setting": "[12]", "value": 1.26, "unit": "mg/kg"}, {"measurement": "Catalepsy", "setting": "[13]", "value": 47.5, "unit": "%"}]}, {"smiles": "O=C(c1cccc(CN2CCN(c3nsc4ccccc34)CC2)c1)N1CCCCC1", "values": [{"measurement": "Ki", "setting": "[14]", "value": 2.5, "unit": "nM"}, {"measurement": "Ki", "setting": "[15]", "value": 2.7, "unit": "nM"}, {"measurement": "inhibition in vivo at 5 mg/kg", "setting": "[4]", "value": -89.6, "unit": "%"}, {"measurement": "Catalepsy", "setting": "[6]", "value": 74, "unit": "%"}]}, {"smiles": "O=C(c1cccc(CN2CCNCC2)c1)N1CCCCC1", "values": [{"measurement": "Ki", "setting": "[2]", "value": "> 1000", "unit": "nM"}, {"measurement": "inhibition in vivo at 15 mg/kg", "setting": "[16]", "value": -30.2, "unit": "%"}]}, {"smiles": "CC(C)Oc1ccccc1N1CCN(Cc2cccc(C(=O)N3CCc4ccccc43)c2)CC1", "values": [{"measurement": "Ki", "setting": "[1]", "value": 3.4, "unit": "nM"}, {"measurement": "Ki", "setting": "[2]", "value": 1.7, "unit": "nM"}, {"measurement": "inhibition in vivo at 1 mg/kg", "setting": "[3]", "value": -1.6, "unit": "%"}, {"measurement": "inhibition in vivo at 15 mg/kg", "setting": "[17]", "value": -95.8, "unit": "%"}, {"measurement": "inhibition in vivo at 10 mg/kg", "setting": "[18]", "value": -1.4, "unit": "%"}]}]}
